Molecules are shown by their SMILES.

The nature of series [1]: Cytotoxicity against HUVEC. The series is classed as cell-based. Conditions: human, HUVEC cells; read-out: ED50 (the source's name).
In the next series the test system is KB. Put plainly: Cytotoxicity against human KB cells. The series is classed as functional. The settings on record: for EC50: Homo sapiens, KB, read-out: ED50 (the source's name). The method in brief:
(§1)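 Cytotoxicity was tested on a panel of human cancer cell lines following established protocols, with ED50 as the read-out. Extracts, fractions and isolates from twigs and leaves were run the same way.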

The nature of series [2]: Cytotoxicity against human telomerase reverse transcriptase expressing human RPE1 cells. The settings on record: for EC50: Homo sapiens, RPE-1, read-out: ED50 (the source's name). Type of series: functional, TERT-RPE1.
The subject of a further series is Lu1. Put plainly: Cytotoxicity against human Lu1 cells. The series is classed as functional. Conditions: for EC50: Homo sapiens, Lu1, read-out: ED50 (the source's name). In a few lines:
as §1

The subject of a further series is Col2. Briefly: Cytotoxicity against human Col2 cells. Type of series: functional, cell-based. In a few lines: as §1
A further series concerns LNCaP. Put plainly: Cytotoxicity against human LNCAP cells. Type of series: functional. The settings on record: for EC50: Homo sapiens, LNCaP, read-out: ED50 (the source's name). The method in brief:
as §1

The mark [3] stands for this setting: read-out: ED50 (the source's name).

As for `CC(C)=CC[C@@H](O)[C@@H](C)[C@H]1CC[C@H]2C3=CCC4[C@@H](O)[C@@H](O)CC[C@]4(C)[C@H]3CC[C@]12C` (stereo partly drawn), in series [1], the CC50 was above 1000 nM. Moreover, the ED50 (in the series on KB; in series [2]; in the series with Lu1; with LNCaP) was above 1000 nM each time. In addition, the EC50 in the series on Col2 (read-out: EC50) is above 1000 nM.
As for `COc1ccc([C@@]23Oc4cc(OC)cc(OC)c4[C@]2(O)[C@H](OC(C)=O)C[C@H]3c2ccccc2)cc1`, in series [1], the CC50 amounted to 231 nM. The EC50 turned out to be 147 nM in the series with KB; 210 nM in series [2]; 210 nM with Lu1; 189 nM in the series with Col2 (setting [3]); 273 nM with LNCaP.
As for `C=C(C)[C@@H]1CC[C@]2(C)[C@H](CC[C@@H]3[C@@H]([C@@](C)(O)C/C=C/C(C)(C)O)CC[C@]32C)[C@@]1(C)CCC(=O)O`, the CC50 in series [1] is above 1000 nM. Moreover, the ED50 (with KB; in series [2]; in the series on Lu1; with LNCaP) was above 1000 nM each time. Moreover, the EC50 in the series with Col2 (read-out: EC50) is above 1000 nM.
For the molecule `C=C(C)[C@@H]1CC[C@]2(C)[C@H](CC[C@@H]3[C@@H]([C@@](C)(O)C/C=C/C(C)(C)O)CC[C@]32C)[C@@]1(C)CCC(=O)OC`, the CC50 in series [1] is above 1000 nM. Also, the ED50 (in the series on KB; in series [2]; in the series with Lu1; in the series on LNCaP) was above 1000 nM throughout. Further, in the series on Col2 (read-out: EC50), the EC50 is above 1000 nM.
In the case of `COc1ccc(-c2oc3cc(OC)cc(O)c3c(=O)c2OC)cc1`, the CC50 in series [1] was above 1000 nM. The ED50 (in the series with KB; in series [2]; in the series on Lu1; with LNCaP) was above 1000 nM in each case. In addition, in the series on Col2 (read-out: EC50), the EC50 was above 1000 nM.
With `COC(=O)[C@H]1[C@@H](O)[C@@]2(O)c3c(OC)cc(OC)cc3O[C@@]2(c2ccc(OC)cc2)[C@@H]1c1ccccc1` [AGLAFOLIN], in series [1], the CC50 turned out to be 203 nM. Further, the EC50 came to 142 nM with KB; 183 nM in series [2]; 163 nM in the series with Lu1; 243 nM in the series on Col2 (setting [3]); 325 nM in the series on LNCaP.
In the case of `CC(C)(O)[C@@H]1CC[C@@](C)([C@H]2CC[C@]3(C)[C@@H]2CC[C@@H]2[C@@]4(C)CCC(=O)C(C)(C)[C@@H]4CC[C@]23C)O1` [CABRALEONE], in series [1], the CC50 is above 1000 nM. In addition, the ED50 (in the series with KB; in series [2]; with Lu1; in the series with LNCaP) was above 1000 nM each time. Moreover, the EC50 with Col2 (read-out: EC50) was above 1000 nM.
In the case of `CC[C@@]1(O)C(=O)OCc2c1cc1n(c2=O)Cc2cc3ccccc3nc2-1` [CAMPTOTHECIN], in series [1], the CC50 worked out at 258 nM. The EC50 with KB turned out to be 22 nM; in series [2], 230 nM; in the series on Lu1, 29 nM; with Col2 (setting [3]), 57 nM; with LNCaP it was 28 nM.
`O=C1C[C@@H](c2ccc(O)c(O)c2)Oc2cc(O)cc(O)c21` [ERIODICTYOL]: the CC50 in series [1] was above 1000 nM. In addition, the ED50 (with KB; in series [2]; in the series with Lu1; with LNCaP) was above 1000 nM each time. Also, the EC50 with Col2 (read-out: EC50) was above 1000 nM.
With `O=C1C[C@@H](c2ccc(O)cc2)Oc2cc(O)cc(O)c21` [NARINGENIN], the CC50 in series [1] is above 1000 nM. For the same molecule, the ED50 (in the series with KB; in series [2]; in the series on Lu1; with LNCaP) was above 1000 nM throughout. Moreover, in the series with Col2 (read-out: EC50), the EC50 was above 1000 nM.
For `CC(=O)O[C@H]1C(=O)[C@@]2(C)[C@H]([C@H](OC(=O)c3ccccc3)[C@]3(O)C[C@H](OC(=O)[C@H](O)[C@@H](NC(=O)c4ccccc4)c4ccccc4)C(C)=C1C3(C)C)[C@]1(OC(C)=O)CO[C@@H]1C[C@@H]2O` [PACLITAXEL], in series [1], the CC50 worked out at 105 nM. Also, the EC50 in the series on KB stood at 0.4 nM; in series [2] it was 23 nM; in the series on Lu1, 2 nM; in the series on Col2 (setting [3]), 46 nM; with LNCaP, 5 nM.
Turning to `COc1ccc([C@@]23Oc4cc(OC)cc(OC)c4[C@]2(O)[C@H](O)[C@H](C(=O)O)[C@H]3c2ccccc2)cc1` [ROCAGLOIC ACID], the CC50 in series [1] was found to be 209 nM. Moreover, the EC50 was 204 nM with KB; 209 nM in series [2]; 63 nM in the series with Lu1; 209 nM in the series with Col2 (setting [3]); 104 nM in the series with LNCaP.
For the molecule `C=C(C)[C@@H]1CC[C@]2(C)[C@H](CC[C@@H]3[C@@H]([C@]4(C)CC[C@H](C(C)(C)O)O4)CC[C@]32C)[C@@]1(C)CCC(=O)O` [SHOREIC ACID], the CC50 in series [1] was above 1000 nM. Also, the ED50 (with KB; in series [2]; in the series on Lu1; in the series on LNCaP) was above 1000 nM each time. Further, the EC50 in the series with Col2 (read-out: EC50) was above 1000 nM.

Source of the values: ChEMBL document CHEMBL1146492, “Cytotoxic constituents of the twigs and leaves of Aglaia rubiginosa” (J Nat Prod, 2004).
